In this data set the test system is MS2 coat protein. As to the kind of experiment: apparent Kd, MS2 coat protein; higher = weaker binding; RNA-MaP array; FMN 200 µM where present. An outline of the steps:
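Designs on Illumina sequencing-chip clusters, transcribed by stalled E. coli RNA polymerase, were exposed to SNAP-549-labelled MS2 coat protein in doubling steps from 0.7 or 1.5 nM up to 3 µM, without and then with constant ligand. The buffer held 100 mM Tris-HCl pH 7.5, 80 mM KCl, 4 mM MgCl2, BSA, DTT, yeast tRNA and Tween-20. Apparent Kd values are medians of filtered per-cluster binding-curve fits to green signal normalised to red-channel RNA signal and control-cluster median Fmax.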

The mark [1] stands for this setting: designed as: OFF switch for flavin mononucleotide, no ligand.
Where [2] appears, read: ligand present: flavin mononucleotide, designed as: OFF switch for flavin mononucleotide.
The mark [3] stands for this setting: designed as: ON switch for flavin mononucleotide, no ligand.
[4] abbreviates: ligand present: flavin mononucleotide, designed as: ON switch for flavin mononucleotide.

This note sets out measurements from the EternaBench riboswitch data.

For “GGUUGGCGAGGAUAUACAUGAGGAUCACCCAUGUGGUCCUGCGGUAGAAUCGCCCUUUGUAGAAGGCGCGGGUC”, the “apparent Kd” value was 69.5 nM under setting [1] and 72 nM under setting [2].

Turning to “GAAAAACAUGAGGAUCACCCAUGUAAGGAUAUGCUGAAAAACACGGAAAAAACGUGCAGCAGAAGGUACAAAAG”, the “apparent Kd” value by setting is: under setting [1], 63.2 nM; under setting [2], 83.3 nM.

Turning to “GAUCAACAUGAGGAUCACCCAUGUGAGGAUAUGUAUCAUAGAUCUUCGGAUCUAUGAUACAGAAGGCAUGUGAA”, the “apparent Kd” value runs as follows: under setting [1], 76.1 nM; under setting [2], 101 nM.

On to “CGGGAGUCAGGAUAUACGAACAUGUCGCCAGAUGUCAAGGUACAUGAGGAUCACCCAUGUAGAAGGGAGGAGAU”, for which the “apparent Kd” value is, setting by setting: under setting [1], 80.6 nM; under setting [2], 72.7 nM.

“GGUACUCAAAGAGUACCAAUACGAACAUGAGGAUCACCCAUGUAGGAUAUGCUACUAAAAGAGUAGCAGAAGGACAUGUGCCUA”: the “apparent Kd” value runs as follows: under setting [1], 13.5 nM; under setting [2], 75.4 nM.

As for “CAGCGAAAGCUGAAUCUGUAGAGAGAGGAUAUACAUCAUAAGAUGCAUACAUGAGGAUCACCCAUGUAGAAGGCUCUCUACAGU”, the “apparent Kd” value by setting is: under setting [1], 5.49 nM; under setting [2], 6.83 nM.

“GCGGUAUUGUAAGGAUAUACUCUGUGAUGAAGAGUAGAAGGUACUUACAUGAGGAUCACCCAUGUUUAACGUGAAAAUUACCGC”: the “apparent Kd” value was found to be 26.5 nM under setting [3] and 16.7 nM under setting [4].

Turning to “AUAUGAUAGAUAGGAUAUACAGUUGAAUAAUAAGUAGAAGGAUCAAAUGGGAAUUAUACAUGAGGAUCACCCAUGUUUUUGGAU”, the “apparent Kd” value under setting [3] is 44.1 nM and the “apparent Kd” value under setting [4] is 35.8 nM.

Turning to “GGGUACAUCGGAGGAUAUCAUGUAAAUACAUGAGGAUCACCCAUGUCGAUGGAGACAUCGGAGAUUGAGAAGGCCGAUGGACCG”, the “apparent Kd” value amounted to 163 nM under setting [3] and 8.74 nM under setting [4].

For “GGAUAGGACAGAGGAUAUACGUGCUAGAGAUACUAGCAAAAUUUCCUCACAUGAGGAUCACCCAUGUAGAAGGCUGUCCAAUCG”, the “apparent Kd” value came out at 13.8 nM under setting [1] and 429 nM under setting [2].

In the case of “UUCGUGGCAUCUCGCGCAUGUCCACAUGAGGAUCACCCAUGUCAGGAUAUACGGAAUGUCGUUCCGUAGAAGGGACAAGGGCUG”, the “apparent Kd” value is, setting by setting: under setting [1], 139 nM; under setting [2], 112 nM.

For “ACGUCUUAGUAGAAGGGACAUCGGCUGGUAAGCAUCAUCUCCUUCUCACAUGAGGAUCACCCAUGUCAGGAUAUACUAAGAUAC”, the “apparent Kd” value runs as follows: under setting [1], 12.9 nM; under setting [2], 38.7 nM.

“ACCGGGUGUCACGUAUUACCGACAUGAGGAUCACCCAUGUAGGAGGAUAUGCAGACCGACAUAAAGCAGAAGGCCUACGUUUUC”: the “apparent Kd” value is, setting by setting: under setting [1], 6.72 nM; under setting [2], 35.8 nM.

On to “UCACGGGACUGAGGAUAUACAUGAACUAUUUUUGUAGAAGGCAGAAUGUUAGAUUAUACACUAAACAUGAGGAUCACCCAUGUU”, for which the “apparent Kd” value is, setting by setting: under setting [1], 19.1 nM; under setting [2], 16.1 nM.

Take “GGUGUGGCAGGAUAUACAUCGAAGGGUGCAAAGGGCUCGGCACAUGAGGAUCACCCAUGUAGAAGGGCCUACCA”: the “apparent Kd” value reads like this: under setting [1], 14.9 nM; under setting [2], 20.7 nM.

On to “GAUAGGACAGAGAAGGACGUAGCUAGAGAUACUAGCAUAUGAACCUUCACAUGAGGAUCACCCAUGUAGGAUAUCUGUCCUAUC”, for which the “apparent Kd” value is, setting by setting: under setting [1], 3.34 nM; under setting [2], 3.35 nM.

In the case of “UUUUUGUGAGGAUAUCAGUAGUAGAACAAUAGUACUACUACUGAGAAGGUACAUGAGGAUCACCCAUGUUCCUC”, the “apparent Kd” value under setting [1] stood at 19.4 nM and the “apparent Kd” value under setting [2] is 23.7 nM.

As for “UUACUCAUGUAAGGAUAUGCAGCCGUUUCGGCUGCAGAAGGUACUAUAAUACAUGAGGAUCACCCAUGUCUUUUUAAUUUAGAU”, the “apparent Kd” value reads like this: under setting [3], 195 nM; under setting [4], 77 nM.

On to “CUUAAGCUGGCAAGGGCUGGUGAAGAGGAUAUACAUGCUAAGCGAACCACAUGAGGAUCACCCAUGUAGAAGGCUUCCCAGAAA”, for which the “apparent Kd” value runs as follows: under setting [1], 159 nM; under setting [2], 111 nM.

Regarding “GCUCUAUGCGAGAAGGCGUGAAACAUGAGGAUCACCCAUGUCAGAGAUAUGAGGAUAUUGCAUAGAGCAAAAGACGGAAACGUC”, the “apparent Kd” value runs as follows: under setting [3], 12.2 nM; under setting [4], 5.02 nM.

As a reminder, the apparent Kd is the concentration giving half-maximal binding under the conditions of the assay.
